In PubChem BioAssay AID602190 (Broad Institute, 2012) one finds AC50 and activity change, negative = inhibition data, which are given here for 21 compounds.

Molecules are shown by their SMILES. Inconclusive results are not listed. Active and inactive are the calls of the source.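 The calls were made as follows: active = compound whose fitted half-maximal concentration, in every repeat run, is at most twice the top dose tested; inconclusive = repeat runs disagree, or a flat or poor curve fit; inactive = every repeat run called inactive.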

Experiment [1] has as its system C. albicans CaCi-2 growth, Alamar Blue fluorescence, 48 h. The experiment in a line: C. albicans isolate growth inhibitors, no fluconazole added – CaCi-2 strain, plate reader, dry powder, dose response (AID 602190). In outline: (§1)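 test system = C. albicans CaCi-2, fluconazole-resistant | quantity = inoculum OD600 0.00015 | medium = RPMI 1640 with MOPS, uridine, glucose | signal = Alamar Blue fluorescence | schedule = 48 h static at 37 °C, 2 h stain | controls = amphotericin 10 µM positive control | measure = growth inhibition from lowered fluorescence | doses = dose-response series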

Experiment in experiment [2]: as above
The following applies: C. albicans CaCi-2 growth, Alamar Blue fluorescence, 48 h; at 26 µM (top of the series). In outline: as §1
Background: Alamar Blue is a resazurin reagent that responds to reducing activity.

One may read the AC50 as the midpoint of the concentration-response curve, whichever way the signal moves. With `O=C(NNC(=S)Nc1ccc(Cl)c(Cl)c1)c1ccccn1`, the AC50 in experiment [1] is 13 µM. Consider `O=C(Nc1nc(-c2ccccn2)cs1)c1ccccc1`, for which the activity change, negative = inhibition in experiment [2] is 6.07% (inactive). For `CN1CCN(C(c2ccc(C(F)(F)F)cc2)c2ccc3cccnc3c2O)CC1` (stereo unspecified), the AC50 in experiment [1] was 4.75 µM. On the same count and under the same terms, then `Cc1cc(C)n(-c2nc3ccccc3c(=O)n2OCC#N)n1`, with 6.87 µM; and `O=C(Nc1nc(-c2ccccn2)cs1)c1ccc(Cl)s1`, with 6.89 µM; and `Oc1c(CN2CCN(c3ccccc3)CC2)cc(Cl)c2cccnc12`, with 2.72 µM. Turning to `O=C(Nc1nc(-c2ccccc2)cs1)c1ccc(Br)s1`, the activity change, negative = inhibition in experiment [2] is -11.8% (inactive). For the compound `O=C(Nc1nnc(-c2ccc3c(c2)CCCC3)o1)c1ccc(Cl)cc1Cl`, the half-maximal activity concentration (AC50) in experiment [1] was 17.9 µM. Regarding `Oc1c(C(c2ccccc2Cl)N2CCCCC2)ccc2cccnc12` (stereo unspecified), in experiment [1], the AC50 is 8.88 µM.

Take `C=CCNC(=S)N/N=C(\C)c1ccccn1`: the activity change, negative = inhibition in experiment [2] was -68% (inactive). `C/C(=N\NC(=O)c1cc2ccccc2cc1O)c1ccccn1`: the AC50 in experiment [1] is 6.11 µM.

Regarding `Oc1c(CN2CCc3ccccc3C2)cc(Cl)c2cccnc12`, the concentration at half-maximal activity (AC50) in experiment [1] was 1.57 µM. On the same count and under the same terms, with `O=C(Oc1c(Cl)cc(Cl)c2cccnc12)c1ccco1` the figure was 0.708 µM.

Turning to `Cc1ccc(C(=O)Nc2nnc(-c3ccccc3)o2)cc1C`, the activity change, negative = inhibition in experiment [2] was -9.38% (inactive). On to `O=C(Nc1nnc(-c2ccc3c(c2)CCCC3)o1)c1ccccc1`, for which, in experiment [1], the AC50 was 17.6 µM. Regarding `O=C(Nc1nc(-c2ccc3c(c2)CCCC3)cs1)c1ccccc1`, the activity change, negative = inhibition in experiment [2] is -18.1% (inactive). With `Oc1c(C(c2ccc(Cl)cc2)N2CCCC2)ccc2cccnc12` (stereo unspecified), in experiment [1], the concentration at half-maximal activity (AC50) is 5.03 µM.

In the case of `Cc1ccc(-c2nc3c(Cl)cc(Cl)cc3c(=O)n2O)cc1`, the activity change, negative = inhibition in experiment [2] was -45% (inactive). As for `O=C(Nc1nc(-c2ccccn2)cs1)c1ccc(Br)s1`, the half-maximal activity concentration (AC50) in experiment [1] is 5.53 µM.

With `CCOC(=O)N1C(=O)C2(CCCCC2)N(c2ccc(C)cc2)C1=S`, the AC50 in experiment [1] is 4.29 µM.

Regarding `NC(=O)c1cccc(C(=O)Nc2nc(-c3ccc4c(c3)CCCC4)cs2)c1`, the activity change, negative = inhibition in experiment [2] was 4.94% (inactive).
